Measured values reported in ChEMBL document CHEMBL4513216, “Probing the Open Global Health Chemical Diversity Library for Multistage-Active Starting Points for Next-Generation Antimalarials” (ACS Infect Dis, 2020).

Test: Toxicity liver stage against HepG2, at 10uM
Format: cell-based
Design: test concentration 10 uM, cell line HepG2-A16-CD81EGFP
Conditions: human, HepG2-A16-CD81EGFP cells; read-out: INHIBITION
Summary of the method: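 Uninfected HepG2-A16-CD81EGFP cells, 3 × 10^3 per well, 1536-well, plated on prespotted compound at 10 μM final, parasite-free screening media added to match infected plates; puromycin 10 μM positive, DMSO 0.5% negative; run in parallel with 48 h PbLuc assay at 37 °C, 5% CO2; viability by CellTiter-Glo luminescence, normalized to controls.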

SMILES	cytotoxicity at 10 µM
COc1cccc2c3c(c(=O)[nH]c12)CC(C)(C)O3	-6.1%
C/N=C1\c2cc3cc(OC)ccc3n2CCN1C	-10.1%
O=c1c2ccccc2nnn1CN(CC1CCOC1)C1CC1 (stereo not given)	-0.543%
Cc1ccc2[nH]c(CO[C@H]3CN(c4ccc(C#N)cn4)C[C@H]3F)nc2c1	-1.6%
CC(C)N[C@@H]1CO[C@H](CNC(=O)c2ccccc2)[C@H]1O	-5.73%
CC(=O)N[C@H]1CCN2C(=O)[C@@H](Cc3c[nH]c4ccccc34)NC(=O)[C@H]12	-0.639%
COc1ccc2nc3n(c2c1)[C@@H](CNC(=O)c1cncnc1)COC3	0.488%
COc1ccc(CN2CCOC[C@H](OCc3ccccc3)C2)cc1	2.79%
CCC(C)NC(=O)CCn1ccc(C)n1 (stereo not given)	-0.634%
COCCCNC(=O)c1cn(C(C)(C)C)c2ncccc12	0.0915%
COc1ccc(C2SC(C)=Nc3c2c(=O)[nH]n3C2CCCC2)cc1O (stereo not given)	9.98%
COc1ccc2nnc(CCCC(=O)NCc3ccccc3F)n2n1	-0.524%
O=C(c1ccoc1)N1CC[C@H]2[C@H]1CCN2CC1CC1	2.5%
CO[C@@H]1CCN(C(=O)c2cc(C)on2)C[C@@H]1Cc1ccccc1	1.11%
CCc1cnc(N2C[C@@H]3[C@@H](C(=O)NCC(C)C)CCS(=O)(=O)[C@@H]3C2)nc1	-135%
c1cncc(COCC2CN(Cc3ccco3)Cc3nccn3C2)c1 (stereo not given)	-157%
CCC(=O)N1CCC2(CC1)CC(NC(=O)N(C)C)c1cc(C)ccc12 (stereo not given)	8.39%
Cc1noc([C@H]2CC[C@@H]3[C@@H](CCN3S(=O)(=O)C3CC3)O2)n1	-1.98%
O=C(c1c[nH]cn1)N1CCCn2c(nnc2Cn2cccc2)C1	0.399%
CN(C)CCNC(=O)CNC(=O)N1CCc2c([nH]c3ccc(Cl)cc23)C1	7.36%
COc1ccc2c(c1)CC(NC(=O)NCc1cccs1)CO2 (stereo not given)	7.52%
Cn1cc(C(=O)N2C[C@@H]3COC[C@]3(COCc3cccnc3)C2)cn1	-0.8%

SMILES	cytotoxicity at 10 µM
O=C(c1ccc[nH]1)N1CCCC2(CCN(c3ccsc3)C2=O)C1 (stereo not given)	-0.449%
Cc1nn(CC(=O)N2CCN(Cc3cnn(C)c3C)CC2)cc1Br	-7.55%
COCCC(=O)N1Cc2nc3c(C)c(-c4cccs4)nn3c(O)c2C1	-1.19%
Cc1cc(-c2ccccc2)nc(C2CCCN2S(C)(=O)=O)n1 (stereo not given)	3.5%
Cc1cc(C)n2ncc(CN3C[C@@H](O)[C@H](Oc4ccccc4)C3)c2n1	-33%
CCCNC(=O)c1cc(C2CCCN(Cc3ccccn3)C2)no1 (stereo not given)	-32%
O=S(=O)(N1CCOCC1)N1CCCC1Cn1cccn1 (stereo not given)	-8.18%
Cn1ccc(C(=O)N2CCOC(c3ccccn3)C2)cc1=O (stereo not given)	-31.4%
CCc1ccccc1Nc1noc2c1CN(C(=O)CCOC)CC2	-16.6%
COCCN1CCC(c2cncc(-c3cccc(Cl)c3)n2)CC1	-29.9%
Cn1cnc(CNC(=O)c2ccccc2-n2cc(CN)cn2)c1	-16.9%
O=C(O)COc1ccccc1CN1CCCC1c1ccncn1 (stereo not given)	-29.2%
c1cnc(Nc2cncc(C3CCCN(c4cnccn4)C3)n2)nc1 (stereo not given)	-8.74%
CC(C)S(=O)(=O)CC(=O)N1CCCC(n2ccnc2)C1 (stereo not given)	10.2%
CC(C)C(CCO)NC(=O)Nc1ccc(-c2csnn2)cc1 (stereo not given)	-10%
CNC(=O)c1cccc(CN2CCC(N(C)Cc3noc(C)n3)C2)c1 (stereo not given)	4.37%
COCCn1cc(NC(=O)NC(C)c2ccc(Cl)s2)cn1 (stereo not given)	7.25%
Fc1ccccc1CN1CCC(c2n[nH]c(C3CC3)n2)CC1	6.21%
O=C(Cn1ccc(=O)[nH]c1=O)NCC1Cc2ccccc2O1 (stereo not given)	3.74%
CCn1nc(C)c(CNC(=O)NCC(C)(O)c2ccccc2)c1C (stereo not given)	-7.12%
CN(C)c1ccc(C(=O)N2CCCC2c2ccc(Cl)cc2)nn1 (stereo not given)	-10.7%
CCOCCCNC(=O)Cc1cccc(F)c1	12.1%

SMILES	cytotoxicity at 10 µM
c1ccc(-c2nc(CN3CCOC(Cn4cccn4)C3)cs2)cc1 (stereo not given)	8.62%
O=C(NCC1CC1)c1cnc(-c2ccccc2)nc1	7.5%
CCOCCC(=O)Nc1cc(C)cnc1OC	18.9%
CN(C(=O)CN(Cc1cccc(O)c1)C1CCC(O)CC1)C1CC1 (stereo not given)	-0.586%
Cc1cccc(C(C)(C)CNc2cn[nH]c(=O)c2Cl)c1	23.3%
NC(=O)CCn1nnc(-c2cc3ccccc3o2)n1	4.56%
OCC(CO)Nc1ccc2ccc(Cl)c(Cl)c2n1	-8.82%
Cc1cn2nc(Sc3nnc(C(C)C)n3C)sc2n1	2.3%
CS(=O)(=O)NCC(=O)NC1(c2ccc(Cl)c(Cl)c2)CC1	-10.7%
NC(=O)c1ccc(NC(=O)CCN2CCCC(N3CCCC3)C2)cc1 (stereo not given)	-8.59%
Cc1noc([C@]23COC[C@H]2CN(C(=O)COC2CCCC2)C3)n1	-104%
CCn1nc(C)cc1C(=O)N1C[C@@H]2C[C@@H](c3noc(C)n3)O[C@@H]2C1	8.06%
NC(=O)N1CCc2ncc(CNC(=O)CC3CC3)n2CC1	2.11%
CC(C)NC(=O)N1CCC2(CC1)Cc1ccccc1CN(C)C2=O	5.55%
COCCN(C)C(=O)c1nc2c(s1)CCCN2c1ccc(C)nn1	-2.4%
COCCN1CCN(Cc2ccoc2)Cc2cccnc21	-75%
O=C(NCc1ccncc1)C1=NOC2(CCCNC2)C1 (stereo not given)	5.31%
CN1CCC(Cc2noc(CCc3nc4ccccc4nc3O)n2)CC1	7.23%
Cn1cc2ncn(C3CCN(c4ccccc4F)CC3)c(=O)c2n1	4.44%
CNc1nc(C)cc(N2CCC(C(=O)O)(n3ccc(C(C)C)n3)CC2)n1	1.52%
N#Cc1cccc(N2CCC(c3nccn3Cc3cscn3)CC2)n1	1.46%
COc1nc2c(cc1C(=O)NCCc1nc3c(s1)CCC3)CCC2	5.05%

SMILES	cytotoxicity at 10 µM
Cc1nc2c(c(=O)n1C)CN(C(=O)C1CCN(C(=O)C3CCC3)CC1)C2	-3.54%
O=C(c1ccc(S(=O)(=O)NCc2ccon2)cc1)N1CCCCCC1	0.424%
COc1cnc(N2CCC(c3ncc[nH]3)CC2)nc1	0.852%
CC(C)c1cc(N2CCSCC2)n2nccc2n1	4.66%
CC(C)(CN1CCCC1)CN1CCC(Cn2cc(CCO)nn2)CC1	1.87%
Cc1ccc(C2(O)CCN(C(=O)c3cccc(S(C)(=O)=O)c3)CC2)nc1	-5.3%
Cc1cc(C2CCCN2C(=O)Cn2c(C)cc(=O)c3ccccc32)on1 (stereo not given)	-9.02%
O[C@@]1(CNCC2(Cn3ccnc3)CC2)CCCN2CCCC[C@@H]21	5.09%
CCCN1CC2(CCN(C)CC2)CC1C(=O)NCc1cc(C)nn1C (stereo not given)	0.318%
COCCN1CCCC2(CCN(c3ncc(Cl)cc3Cl)C2)C1=O (stereo not given)	9.44%
Cc1cc(N2CC[C@H](O)C2)n2nc(C)c(C)c2n1	-3.62%
Cc1ccc(CC2COc3ccccc3C2)c(N)n1 (stereo not given)	-7.12%
Cc1cc(C)n(CCC2CC(=O)Nc3cc(O)c(C)cc32)n1 (stereo not given)	-1.74%
CCCC1COCCN1Cc1ccc(S(=O)(=O)NC)cc1 (stereo not given)	-142%
CN(C)c1cc(CNc2cncc(-n3cccn3)n2)ccn1	6.26%
O=C(CC(F)(F)F)Nc1cc(F)ccc1OCC1CCCO1 (stereo not given)	5.48%
O=C1C(NCc2nnc3n2CCCC3)CCCN1c1ccccc1 (stereo not given)	-9.69%
COc1ccc(CNCC2CNc3cc(C)nn3C2)cn1 (stereo not given)	-16.5%
CC(C)c1n[nH]c(C2CN(C(=O)c3ccnc(C4CC4)n3)CCO2)n1 (stereo not given)	-12.6%
CC(=O)Nc1nc(C(=O)NC(C)c2ccncc2)cs1 (stereo not given)	-6.5%
Cc1cc(C[S+]([O-])CC(=O)NCC(C)C)no1 (stereo not given)	-4.17%
CCc1nc(C2CCCN2CC(=O)Nc2c(C)n[nH]c2C)no1 (stereo not given)	-3.79%

SMILES	cytotoxicity at 10 µM
CCOc1ccc(Cl)c(C(=O)N2CCN(C(=O)c3ccoc3C)CC2)n1	-6.69%
CNC(=O)NC(=O)CN1CCC(c2cccc(F)c2)C1 (stereo not given)	-8.75%
COc1cccc(CCC(=O)N2CCCCC2Cn2cccn2)c1 (stereo not given)	-11.3%
O=C(N1CCOCC1)N1CCC2(CCNC2)C1 (stereo not given)	-2.89%
CC1c2ncc(COc3cccnc3)n2CCN1C(=O)C1=CCCCC1 (stereo not given)	3.39%
CCN1CCn2c(C)cnc2C12CCN(C(=O)COC)CC2	6.5%
O=C1C[C@H]2[C@@H](CCN2C(=O)c2ccoc2)N1CCN1CCOCC1	-5.26%
COCC1CN(Cc2ccoc2)Cc2nnn(C)c21 (stereo not given)	-3.73%
Cc1cccc(CN2CCCC3(CCC(=O)N3CCN(C)C)CC2)n1 (stereo not given)	-0.891%
O=C1N(c2ccsc2)CCC12CCCN(Cc1ccccn1)C2 (stereo not given)	2.03%
CC1=N[C@@]2(CC[C@@H]3CN(CC(=O)N(C)C)C[C@@H]32)C(=O)N1CC(C)C	9.66%
COCCN1CCC2(COCc3cnc(N(C)C)nc32)C1 (stereo not given)	1.39%
Cn1cc(CN2CCn3cc(Cn4cccn4)nc3C2)cn1	4.49%
O=C(NCC1CC1)C1CCC2(CCN(C(=O)c3ccncc3)CC2)O1 (stereo not given)	-0.0368%
COC[C@H]1CC[C@@H]2[C@@H](CCN2Cc2ccco2)O1	-137%
COCc1ncn2c1CN(C(=O)c1ccc3ccccc3n1)CC2	8.42%
OC(CN1CCN(Cc2cc(F)ccc2F)CC1)C1CC1 (stereo not given)	0.353%
Cc1cnc(N2CCn3c(CN4CCOCC4)nnc3C2)nc1	-153%
CCc1ncnc2c1CCN(Cc1ccc3c(c1)OCO3)CC2	-139%
CN(C)C(=O)N1C[C@H](Oc2ccccn2)[C@H]2OCCC[C@H]21	6.07%
Cc1cccc(CN2CC[C@@H]3[C@@H]2CCN3C(=O)c2cc(C)oc2C)n1	-4.42%
O=C1CC2(CCN(CC3CC3)C2)CN1c1cccc(F)c1 (stereo not given)	-6.25%
